Laboratory results reported in ChEMBL document CHEMBL2424527, “Doxorubicin-antioxidant co-drugs” (Bioorg Med Chem Lett, 2013).
The source made the active and inactive calls. The calls are words filed in the database; no cut-off is given here.

Key:
MDA-MB-231 [1] = assay: Antioxidant activity in human MDA-MB-231 cells assessed as intracellular malonyldialdehyde level at 5 umol/L after 24 hrs by spectrofluorimetry; format: functional, cell-based
MCF7 [2] = assay: Antioxidant activity in human MCF7 cells assessed as intracellular malonyldialdehyde level at 5 umol/L after 24 hrs by spectrofluorimetry; format: functional, cell-based
H9c2 [3] = assay: Antioxidant activity in rat H9c2 cells assessed as intracellular malonyldialdehyde level at 5 umol/L after 24 hrs by spectrofluorimetry; format: functional, cell-based
MDA-MB-231 [4] = assay: Antioxidant activity in human MDA-MB-231 cells assessed as intracellular ROS level at 5 umol/L after 24 hrs by DCFDA-AM staining-based spectrofluorimetry; format: functional, cell-based
Outline: (§1)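 Cells rinsed in PBS, loaded with 10 μmol/L DCFDA-AM for 10 min at 37°C, washed, resuspended in PBS. DCFH fluorescence read at ex 490/em 530 nm, cell-free blank subtracted, converted to nmol/mg cell protein by titration curve. Means ± SD; ANOVA with Tukey's test.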

MCF7 [5] = assay: Antioxidant activity in human MCF7 cells assessed as intracellular ROS level at 5 umol/L after 24 hrs by DCFDA-AM staining-based spectrofluorimetry; format: functional, cell-based; outline: as §1
H9c2 [6] = assay: Antioxidant activity in rat H9c2 cells assessed as intracellular ROS level at 5 umol/L after 24 hrs by DCFDA-AM staining-based spectrofluorimetry; format: functional, cell-based; outline: as §1
MDA-MB-231 [7] = assay: Antioxidant activity in human MDA-MB-231 cells assessed as intramitochondrial ROS level at 5 umol/L after 24 hrs by DCFDA-AM staining-based spectrofluorimetry; format: functional, cell-based
Outline: (§2)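 Mitochondria freshly isolated from cells grown 24 h with 5 μmol/L compound. DCFDA-AM loading and fluorescence read (ex 490/em 530 nm) as for whole cells, blank subtracted. Values expressed as nmol/mg mitochondrial protein. Measured in duplicate; means ± SD.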

MCF7 [8] = assay: Antioxidant activity in human MCF7 cells assessed as intramitochondrial ROS level at 5 umol/L after 24 hrs by DCFDA-AM staining-based spectrofluorimetry; format: functional, cell-based; outline: as §2
H9c2 [9] = assay: Antioxidant activity in rat H9c2 cells assessed as intramitochondrial ROS level at 5 umol/L after 24 hrs by DCFDA-AM staining-based spectrofluorimetry; format: functional, cell-based; outline: as §2
[10] = Cellular uptake in human MDA-MB-231 cell nucleus at 5 umol/L after 24 hrs by fluorimetric analysis; format: ADME, cell-based; settings: mda-mb-231, 24 h, 5 µM
Outline: (§3)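 Cells incubated 24 h with 5 μmol/L drug. Doxorubicin measured fluorimetrically in nuclear or mitochondrial extracts, in duplicate. Means ± SD, n = 3.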

[11] = Cellular uptake in human MCF7 cell nucleus at 5 umol/L after 24 hrs by fluorimetric analysis; format: ADME, cell-based; settings: mcf7, 24 h, 5 µM; outline: as §3
Homo sapiens = species on record: Homo sapiens; assay: Inhibition of human topoisomerase 2 using supercoiled pHOT1 as substrate at 1 to 50 umol/L by agarose gel electrophoresis
Outline: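 Purified human topoisomerase II incubated with supercoiled pHOT1 plasmid and drug at 1, 5, 25, 50 μmol/L, using a commercial topoisomerase II drug screening kit. Etoposide at 5, 50, 100 μmol/L served as positive control.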

MDA-MB-231 [12] = assay: Drug efflux in human MDA-MB-231 cells at 1 to 100 umol/L incubated for 20 mins prior to compound wash out measured after 10 mins by spectrofluorimetry; format: ADME, cell-based; settings: mda-mb-231, 20 min
Outline: (§4)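 Doxorubicin in whole-cell lysates measured fluorimetrically at ex 475/em 553 nm, blank subtracted, converted to nmol/mg cell protein by calibration curve. Kinetic values fitted to Michaelis-Menten equation to obtain Vmax and Km.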

MCF7 [13] = assay: Drug efflux in human MCF7 cells at 1 to 100 umol/L incubated for 20 mins prior to compound wash out measured after 10 mins by spectrofluorimetry; format: ADME, cell-based; settings: mcf7, 20 min; outline: as §4
H9c2 [14] = assay: Drug efflux in rat H9c2 cells at 1 to 100 umol/L incubated for 20 mins prior to compound wash out measured after 10 mins by spectrofluorimetry; format: ADME, cell-based; settings: h9c2, 20 min; outline: as §4
MDA-MB-231 [15] = assay: Cellular uptake in human MDA-MB-231 cells at 5 umol/L after 24 hrs by spectrofluorimetry; format: ADME, cell-based; settings: mda-mb-231, 24 h, 5 µM
Outline: (§5)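 Cells exposed 24 h to 5 μmol/L drug. Doxorubicin in whole-cell lysates read fluorimetrically at ex 475/em 553 nm, cell-free blank subtracted. Converted to nmol/mg cell protein via calibration curve. Duplicate measurements; means ± SD, n = 3.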

MCF7 [16] = assay: Cellular uptake in human MCF7 cells at 5 umol/L after 24 hrs by spectrofluorimetry; format: ADME, cell-based; settings: mcf7, 24 h, 5 µM; outline: as §5
MDA-MB-231 [17] = assay: Cytotoxicity against human MDA-MB-231 cells assessed as LDH release at 5 umol/L after 24 hrs; format: functional, cell-based
Outline: (§6)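 Cells exposed 24 h to 5 μmol/L compound. Medium centrifuged 12,000 × g, 15 min; cells sonicated in 82.3 mmol/L triethanolamine phosphate-HCl pH 7.6. LDH read at 340 nm over 6 min in medium and lysate, in duplicate. Extracellular activity given as % of total; means ± SD, n = 4.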

H9c2 [18] = assay: Cellular uptake in rat H9c2 cells at 5 umol/L after 24 hrs by spectrofluorimetry; format: ADME, cell-based; settings: h9c2, 24 h, 5 µM; outline: as §5
MCF7 [19] = assay: Cytotoxicity against human MCF7 cells assessed as LDH release at 5 umol/L after 24 hrs; format: functional, cell-based; outline: as §6
H9c2 [20] = assay: Cytotoxicity against rat H9c2 cells assessed as LDH release at 5 umol/L after 24 hrs; format: cell-based; settings: h9c2, 24 h, 5 µM; outline: as §6
[21] = Cellular uptake in human MDA-MB-231 cell mitochondria at 5 umol/L after 24 hrs by fluorimetric analysis; format: ADME; settings: mda-mb-231, 24 h, 5 µM; outline: as §3
[22] = Cellular uptake in human MCF7 cell mitochondria at 5 umol/L after 24 hrs by fluorimetric analysis; format: ADME; settings: mcf7, 24 h, 5 µM; outline: as §3
[23] = Cellular uptake in rat H9c2 cell mitochondria at 5 umol/L after 24 hrs by fluorimetric analysis; format: ADME; settings: h9c2, 24 h, 5 µM; outline: as §3
[24] = Cellular uptake in rat H9c2 cell nucleus at 5 umol/L after 24 hrs by fluorimetric analysis; format: ADME, cell-based; settings: h9c2, 24 h, 5 µM; outline: as §3

Drug uptake [10] | Drug uptake [11] | inhibition (Homo sapiens) | Km (MDA-MB-231 [12]) [nmol/mg] | Vmax (MDA-MB-231 [12]) [nmol/min/mg] | Drug uptake (MDA-MB-231 [15]) | Drug uptake (MCF7 [16]) | Drug uptake (H9c2 [18]) | Compound | Activity (MDA-MB-231 [1]) | Activity (MCF7 [2]) | Activity (H9c2 [3]) | Activity (MDA-MB-231 [4]) | Activity (MCF7 [5]) | Activity (H9c2 [6]) | Activity (MDA-MB-231 [7]) | Activity (MCF7 [8]) | Activity (H9c2 [9]) | Activity (MDA-MB-231 [17]) | Activity (MCF7 [19]) | Activity (H9c2 [20]) | further results
Active | Active | Active | 1.35 | 33.11 | Active | Active | Not Active | COc1cccc2c1C(=O)c1c(O)c3c(c(O)c1C2=O)C[C@@](O)(C(=O)CO)C[C@@H]3O[C@H]1C[C@H](N)[C@H](O)[C@H](C)O1 [DOXORUBICIN] | inactive | Active | Active | inactive | Active | Active | inactive | Active | Active | Active | Active | Toxic | Km (MCF7 [13]): 1.88 nmol/mg; Vmax (MCF7 [13]): 18.9 nmol/min/mg; Km (H9c2 [14]): 1.96 nmol/mg; Vmax (H9c2 [14]): 11.89 nmol/min/mg
Active | Active | Active | 1.25 | 16.53 | Active | Active | Not Active | COc1cc(/C=C/C(=O)OCC(=O)[C@]2(O)Cc3c(O)c4c(c(O)c3[C@@H](O[C@H]3C[C@H](N)[C@H](O)[C@H](C)O3)C2)C(=O)c2c(OC)cccc2C4=O)ccc1O.Cl | inactive | Active | Active | inactive | Active | Active | inactive | Active | Active | Active | Active | Toxic | Drug uptake [21]: Active; Drug uptake [22]: Active; Drug uptake [23]: Active; Drug uptake [24]: Active; Km (MCF7 [13]): 1.83 nmol/mg; Vmax (MCF7 [13]): 11.1 nmol/min/mg; Km (H9c2 [14]): 2.01 nmol/mg; Vmax (H9c2 [14]): 11.7 nmol/min/mg
 |  |  |  |  | Active | Active | Active | COc1cccc2c1C(=O)c1c(O)c3c(c(O)c1C2=O)C[C@@](O)(C(=O)COC(=O)/C=C/c1ccc(O)c(O)c1)C[C@@H]3O[C@H]1C[C@H](N)[C@H](O)[C@H](C)O1.Cl |  |  |  |  |  |  |  |  |  | inactive | Active | Toxic | 
